Laboratory results: ChEMBL document CHEMBL2150950, “Effect of 4-aryl-2-methyl-5-nitro-1,4-dihydropyridine-3-carboxylates on the guinea pig papillary muscle and isolated human vena saphena magna that is used for coronary artery bypass grafting” (2011)
Calls of active or inactive are those of the source. The calls are words filed in the database; no cut-off is given here.

Assays:
[1] = Ionotropic effect in guinea pig right ventricle papillary muscles assessed as contraction force at 10^-6 M by force transduction assay relative to untreated control (reference value: 100%); type: functional, Cavia porcellus, Papillary muscle
[2] = Ionotropic effect in guinea pig right ventricle papillary muscles assessed as contraction force at 10^-7 M by force transduction assay relative to untreated control (reference value: 100%); type: functional, Cavia porcellus, Papillary muscle
[3] = Ionotropic effect in guinea pig ventricle papillary muscles assessed as lengthening of 90% repolarized cardiac action potential duration time at 10^-4 M by microelectrode technique relative to untreated control (reference value: 132 to 176 APD50 ms); type: functional, Cavia porcellus, Papillary muscle
[4] = Ionotropic effect in guinea pig ventricle papillary muscles assessed as lengthening of 90% repolarized cardiac action potential duration time at 10^-5 M by microelectrode technique relative to untreated control (reference value: 132 to 176 APD50 ms); type: functional, Cavia porcellus, Papillary muscle
[5] = Ionotropic effect in guinea pig ventricle papillary muscles assessed as lengthening of 90% repolarized cardiac action potential duration time at 10^-6 M by microelectrode technique relative to untreated control (reference value: 132 to 176 APD50 ms); type: functional, Cavia porcellus, Papillary muscle
[6] = Ionotropic effect in guinea pig ventricle papillary muscles assessed as lengthening of 90% repolarized cardiac action potential duration time at 10^-7 M by microelectrode technique relative to untreated control (reference value: 132 to 176 APD50 ms); type: functional, Cavia porcellus, Papillary muscle
[7] = Ionotropic effect in guinea pig ventricle papillary muscles assessed as lengthening of 50% repolarized cardiac action potential duration time at 10^-4 M by microelectrode technique relative to untreated control (reference value: 132 to 176 APD50 ms); type: functional, Cavia porcellus, Papillary muscle
[8] = Ionotropic effect in guinea pig ventricle papillary muscles assessed as lengthening of 50% repolarized cardiac action potential duration time at 10^-5 M by microelectrode technique relative to untreated control (reference value: 132 to 176 APD50 ms); type: functional, Cavia porcellus, Papillary muscle
[9] = Ionotropic effect in guinea pig ventricle papillary muscles assessed as lengthening of 50% repolarized cardiac action potential duration time at 10^-6 M by microelectrode technique relative to untreated control (reference value: 132 to 176 APD50 ms); type: functional, Cavia porcellus, Papillary muscle
[10] = Ionotropic effect in guinea pig ventricle papillary muscles assessed as lengthening of 50% repolarized cardiac action potential duration time at 10^-7 M by microelectrode technique relative to untreated control (reference value: 132 to 176 APD50 ms); type: functional, Cavia porcellus, Papillary muscle
[11] = Ionotropic effect in guinea pig ventricle papillary muscles assessed as lengthening of 25% repolarized cardiac action potential duration time at 10^-4 M by microelectrode technique relative to untreated control (reference value: 84 to 104 APD25 ms); type: functional, Cavia porcellus, Papillary muscle
[12] = Ionotropic effect in guinea pig ventricle papillary muscles assessed as lengthening of 25% repolarized cardiac action potential duration time at 10^-5 M by microelectrode technique relative to untreated control (reference value: 84 to 104 APD25 ms); type: functional, Cavia porcellus, Papillary muscle
[13] = Ionotropic effect in guinea pig ventricle papillary muscles assessed as lengthening of 25% repolarized cardiac action potential duration time at 10^-6 M by microelectrode technique relative to untreated control (reference value: 84 to 104 APD25 ms); type: functional, Cavia porcellus, Papillary muscle
[14] = Ionotropic effect in guinea pig ventricle papillary muscles assessed as lengthening of 25% repolarized cardiac action potential duration time at 10^-7 M by microelectrode technique relative to untreated control (reference value: 84 to 104 APD25 ms); type: functional, Cavia porcellus, Papillary muscle
[15] = Ionotropic effect in guinea pig ventricle papillary muscles assessed as lengthening of 10% repolarized cardiac action potential duration time at 10^-4 M by microelectrode technique relative to untreated control (reference value: 37 to 47 APD10 ms); type: functional, Cavia porcellus, Papillary muscle
[16] = Ionotropic effect in guinea pig ventricle papillary muscles assessed as lengthening of […] cardiac action potential duration time at 10^-5 M by microelectrode technique relative to untreated control (reference value: 37 to 47 […] ms); type: functional, Cavia porcellus, Papillary muscle
[17] = Ionotropic effect in guinea pig ventricle papillary muscles assessed as lengthening of 10% repolarized cardiac action potential duration time at 10^-6 M by microelectrode technique relative to untreated control (reference value: 37 to 47 APD10 ms); type: functional, Cavia porcellus, Papillary muscle
[18] = Ionotropic effect in guinea pig ventricle papillary muscles assessed as lengthening of 10% repolarized cardiac action potential duration time at 10^-7 M by microelectrode technique relative to untreated control (reference value: 37 to 47 APD10 ms); type: functional, Cavia porcellus, Papillary muscle
[19] = Ionotropic effect in guinea pig right ventricle papillary muscles assessed as contraction force at 10^-4 M by force transduction assay relative to untreated control (reference value: 100%); type: functional, Cavia porcellus, Papillary muscle
[20] = Ionotropic effect in guinea pig right ventricle papillary muscles assessed as contraction force at 10^-5 M by force transduction assay relative to untreated control (reference value: 100%); type: functional, Cavia porcellus, Papillary muscle
[21] = Vasodilatory activity in human vena saphena magna assessed as reduction in phenylephrine-induced smooth muscle contraction at 100 uM relative to baseline contraction; type: functional; set-up: scale not given: the % may be the effect or the level left
Procedure, shortened: (§1)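 Saphenous vein rings came from 37 CABG patients. They were bathed in Tyrode's solution (mM: NaCl 137, KCl 5.4, CaCl2 1.8, MgCl2 0.9, Tris HCl 10, glucose 5; pH 7.4), equilibrated 45–60 min and washed every 15 min. Rings were precontracted with 10^-4 M phenylephrine, then given cumulative test agent at 10^-7 to 10^-4 M. Isometric relaxation was recorded, as means ± SE.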

[22] = Vasodilatory activity in human vena saphena magna assessed as reduction in phenylephrine-induced smooth muscle contraction at 0.1 uM; type: functional; set-up: scale not given: the % may be the effect or the level left; procedure, shortened: as §1
[23] = Vasodilatory activity in human vena saphena magna assessed as relaxation of phenylephrine-induced smooth muscle contraction at 10^-7 to 10^-4 M; type: functional; procedure, shortened: as §1

| SMILES | Activity [1] [%] | Activity [2] [%] | Time [3] [ms] | Time [4] [ms] | Time [5] [ms] | Time [6] [ms] | Time [7] [ms] | Time [8] [ms] | Time [9] [ms] | Time [10] [ms] | Time [11] [ms] | Time [12] [ms] | Time [13] [ms] | Time [14] [ms] | Time [15] [ms] | Time [16] [ms] | Time [17] [ms] | Time [18] [ms] | Activity [19] [%] | Activity [20] [%] | also measured |
| --- | --- | --- | --- | --- | --- | --- | --- | --- | --- | --- | --- | --- | --- | --- | --- | --- | --- | --- | --- | --- | --- |
| COC(=O)C1=C(C)NC=C([N+](=O)[O-])C1c1ccccc1OC(F)F (stereo unspecified) | 73.5 | 78.85 | 220 | 217 | 202 | 190 | 178 | 177 | 161 | 153 | 112.6 | 111.6 | 93.7 | 90.6 | 39.5 | 39.5 | 35 | 36 | 92.8 | 90.3 |  |
| CCCOCCOC(=O)C1=C(C)NC=C([N+](=O)[O-])C1c1ccc(C(F)(F)F)cc1 (stereo unspecified) | 83.7 | 89.5 | 189.6 | 188 | 180 | 166.7 | 158.7 | 161.2 | 149.6 | 136.6 | 101 | 103.3 | 96 | 91 | 38.2 | 37.5 | 36 | 35 | 73 | 81 |  |
| COC(=O)C1=C(C)NC(C)=C([N+](=O)[O-])C1c1ccccc1OC(F)F (stereo unspecified) | 112.6 | 114.4 | 176.7 | 175 | 178.3 | 178.3 | 148.5 | 147 | 149 | 144.8 | 109.2 | 110.8 | 110.3 | 101.7 | 53.8 | 55.3 | 54.5 | 51.3 | 111 | 108.3 |  |
| COC(=O)C1=C(C)NC=C([N+](=O)[O-])C1c1ccccc1C(F)(F)F (stereo unspecified) | 98.5 | 101 | 184 | 175.5 | 172 | 171.5 | 156.5 | 149.8 | 140.5 | 138 | 111.3 | 103.2 | 91.4 | 92.5 | 47 | 44.7 | 38.5 | 40 | 97.8 | 103 |  |
| CCOC(=O)C1=C(C)NC2=C(C(=O)OC2)C1c1ccccc1OC(F)F (stereo unspecified) |  |  |  |  |  |  |  |  |  |  |  |  |  |  |  |  |  |  |  |  | Activity [21]: 19%; Activity [22]: 50%; Activity [23]: Active |
| COC(=O)C1=C(C)NC(C)=C([N+](=O)[O-])C1c1ccccc1C(F)(F)F (stereo unspecified) | 155 | 123 | 223.5 | 217 | 218.2 | 220 | 133.8 | 129 | 133.8 | 135.6 | 89 | 85.1 | 91 | 92.7 | 42.7 | 41 | 42 | 44.5 | 176 | 175 | Activity [21]: 19%; Activity [22]: 50%; Activity [23]: Active |
